# Experimental data from article PMC6335142 (Korean Journal for Food Science of Animal Resources, 2018).
# Marks after values point to notes of the source that are not given here. Where no end group is shown, it is not given here.
# Legend:
# HCT116 cells = assay: MTT cell viability / proliferation assay in HCT116 cells; format: cell-based, human; conditions: 24 h
# Outline: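 HCT116 cells grown in RPMI1640 with 10% FBS and 1% antibiotics at 37℃, 5% CO2, then seeded at 2×10^4 cells/well and left 24 h. Peptide added at 0–250 μg/mL for 24 h. MTT was added to a final 0.5 mg/mL for 4 h, and the formazan was dissolved in DMSO and read at 540 nm. Data given as means and SEM, with GLM ANOVA and Tukey test, p<0.05.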
# [1] = Oxygen radical absorbance capacity; format: biochemical
# Outline: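 Sample or trolox standard mixed with 80 nM fluorescein and held 15 min at 37℃, then 150 mM AAPH added. Fluorescence (ex 480, em 520 nm) recorded every minute at 37℃. Net AUC was converted through a trolox regression and reported as μmol trolox equivalent. RP-HPLC fractions (C18, 0–40% acetonitrile in 0.1% TFA, 215 nm) were lyophilized and taken up in 75 mM phosphate buffer. Values given as means and SEM with Tukey test.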
# [2] = test system: ERK, JNK and p38 MAP kinase; assay: Western blot of MAP kinase; format: cell-based, human; conditions: 24 h, HCT116 cells
# Outline: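 HCT116 cells seeded at 2×10^5 cells/well, incubated overnight at 37℃, then given peptide at varying concentrations for 24 h. Cells washed in dPBS and lysed on ice in pH 8.0 NaCl/Tris/NP40 buffer with protease inhibitors. 15 μg protein run on 10% SDS-PAGE and blotted to PVDF, blocked in 5% BSA. Blots probed overnight at 4℃ with total and phospho ERK, JNK, p38 and β-actin antibodies (1:200), then HRP secondary. Detection by ECL chemiluminescence.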
sequence,measurement,setting,value
CCCCSVQK (cysteine pairing not given here) [P3],Growth of HCT116 cells,HCT116 cells; 0–250 μg/mL,inhibited the growth of HCT116 cells in a dose-dependent manner
same,Inhibition of HCT116 cell proliferation,HCT116 cells; 250 μg/mL,25.24%
same,Inhibition of HCT116 cells (as printed in results text),"HCT116 cells; 250 μg/mL, vs control",74.76%
same,ORAC value of RP-HPLC fraction,[1]; each 2-mL fraction lyophilized and re-dissolved in 0.5 mL 75 mM phosphate buffer,94.21 μmol of TE
same,ORAC,"[1]; fluorescein 80 nM, AAPH 150 mM, 37℃, trolox standard, means, SEM 4.662",202.66^a µM TE/g of dry matter
same,p38 phosphorylation,"[2]; 0, 50, 100 and 250 μg/mL",significantly phosphorylated by P3 with dose dependent
same,ERK phosphorylation,[2]; 50 μg/mL,activated
same,JNK phosphorylation,[2]; 100 and 250 μg/mL,significantly activated
